One block for each compound: values may come before it. Calls of active or inactive are those of the source. The calls are words filed in the database; no cut-off is given here.
Experiments:
[1] = target: T1, Thyroid hormone receptor beta (Rattus norvegicus) (UniProt P18113); experiment: Thyromimetic activity (induction of GPDH) in rat heart expressed as percentage of ratio of the ED50 for T3; I= Inactive; type: functional, tissue-based
T1 sequence (whole entry): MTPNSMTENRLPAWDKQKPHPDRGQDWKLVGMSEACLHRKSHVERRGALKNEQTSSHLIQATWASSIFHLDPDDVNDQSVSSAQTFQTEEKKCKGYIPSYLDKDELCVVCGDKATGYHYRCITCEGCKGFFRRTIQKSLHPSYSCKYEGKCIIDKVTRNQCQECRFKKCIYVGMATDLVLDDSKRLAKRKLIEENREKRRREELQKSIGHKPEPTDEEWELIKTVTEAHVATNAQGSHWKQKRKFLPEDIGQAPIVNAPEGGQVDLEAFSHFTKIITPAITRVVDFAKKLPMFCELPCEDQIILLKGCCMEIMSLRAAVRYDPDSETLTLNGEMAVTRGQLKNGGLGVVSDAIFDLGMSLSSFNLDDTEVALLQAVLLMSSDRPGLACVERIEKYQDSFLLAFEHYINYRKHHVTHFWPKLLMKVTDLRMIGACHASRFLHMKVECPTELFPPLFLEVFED
Outline: (§1)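 Hypothyroid rats received a single intramuscular injection in 0.15 M NaCl/0.01 M NaOH vehicle (1 mL/kg), up to 50 mg/kg. Mitochondrial GPDH activity was measured in the organ 48 h later. Dose-response curves were fitted to a hyperbola by nonlinear fitting to give ED50, and rel ED50 = (ED50 T3 / ED50 compound) × 100. Where the maximum was below T3's, the percent of maximal response at 50 mg/kg was calculated.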

Rattus norvegicus [2] = species: Rattus norvegicus; experiment: Thyromimetic activity (induction of GPDH) in rat liver expressed as percentage of ratio of the ED50 for T3 to that of the test compound; I= Inactive; type: functional, organism-based; outline: as §1
[3] = pKa for compound was evaluated; type: physicochemical
[4] = target: T1, Thyroid hormone receptor beta (Rattus norvegicus); experiment: Thyromimetic activity (induction of GPDH) in rat heart expressed as percentage of ratio of the ED50 for T3; F= Full agonist; type: functional, tissue-based; conditions: filed as agonist; outline: as §1
Rattus norvegicus [5] = experiment: Relative in vivo thyromimetic potency (GPDH induction) in rat heart, expressed as percent ratio of ED50 for T3 to that of compound; F= Full agonist; conditions: filed as agonist
[6] = target: T1, Thyroid hormone receptor beta (Rattus norvegicus); experiment: Thyromimetic activity (induction of GPDH) in rat liver expressed as percentage of ratio of the ED50 for T3; F= Full agonist; type: functional; conditions: filed as agonist; outline: as §1
Rattus norvegicus [7] = species: Rattus norvegicus; experiment: Thyromimetic activity (induction of GPDH) in rat heart expressed as percentage of ratio of the ED50 for T3 to that of the test compound; LM= Low maximum response; type: functional, organism-based; conditions: filed as partial agonist; outline: as §1
Rattus norvegicus [8] = species: Rattus norvegicus; experiment: Thyromimetic activity (induction of GPDH) in rat liver expressed as percentage of ratio of the ED50 for T3 to that of the test compound; Full agonist; type: functional, organism-based; conditions: filed as agonist; outline: as §1
Rattus norvegicus [9] = species: Rattus norvegicus; experiment: Thyromimetic activity (induction of GPDH) in rat heart expressed as percentage of ratio of the ED50 for T3 to that of the test compound; Full agonist; type: functional, organism-based; conditions: filed as agonist; outline: as §1

- Relative ED50 [1]: inactive
SMILES: CCCC(=O)NCc1cc(Oc2c(I)cc(CC(N)C(=O)O)cc2I)ccc1O (stereo unspecified)
- Relative ED50 (Rattus norvegicus [2]): inactive

- pKa [3]: 10.6
SMILES: CC(C)(C)c1cc(Oc2c(I)cc(CC(N)C(=O)O)cc2I)ccc1O (stereo unspecified)

- pKa [3]: 10.1
SMILES: NC(Cc1cc(I)c(Oc2ccc(O)c(Cc3ccccc3)c2)c(I)c1)C(=O)O (stereo unspecified)

- pKa [3]: 10
SMILES: NC(Cc1cc(I)c(Oc2ccc(O)c(-c3ccccc3)c2)c(I)c1)C(=O)O (stereo unspecified)

- pKa [3]: 8.56
SMILES: NC(Cc1cc(I)c(Oc2ccc(O)c(Cl)c2)c(I)c1)C(=O)O (stereo unspecified)

- Relative ED50 [1]: inactive
SMILES: CCC(=O)NCCc1cc(Oc2c(I)cc(CC(N)C(=O)O)cc2I)ccc1O (stereo unspecified)

- pKa [3]: 7.23
- Relative ED50 [4]: Agonist
SMILES: NC(Cc1cc(I)c(Oc2ccc(O)c([N+](=O)[O-])c2)c(I)c1)C(=O)O (stereo unspecified)

- pKa [3]: 8.45
SMILES: NC(Cc1cc(I)c(Oc2ccc(O)c(Br)c2)c(I)c1)C(=O)O (stereo unspecified)

- Relative ED50 (Rattus norvegicus [5]): Agonist
- Relative ED50 [6]: Agonist
- pKa [3]: 8.73
SMILES: NC(Cc1cc(I)c(Oc2ccc(O)c(F)c2)c(I)c1)C(=O)O (stereo unspecified)

SMILES: NC(Cc1cc(I)c(Oc2ccc(O)c(CCCCO)c2)c(I)c1)C(=O)O (stereo unspecified)
- Relative ED50 (Rattus norvegicus [7]): Partial agonist

- pKa [3]: 10.3
SMILES: C=CCc1cc(Oc2c(I)cc(CC(N)C(=O)O)cc2I)ccc1O (stereo unspecified)

- pKa [3]: 9.34
SMILES: NC(Cc1cc(I)c(Oc2ccc(O)c(O)c2)c(I)c1)C(=O)O (stereo unspecified)

- Relative ED50 [1]: inactive
SMILES: CC(=O)NCCCc1cc(Oc2c(I)cc(CC(N)C(=O)O)cc2I)ccc1O (stereo unspecified)

- Relative ED50 [6]: Agonist
SMILES: CCOCCCc1cc(Oc2c(I)cc(CC(N)C(=O)O)cc2I)ccc1O (stereo unspecified)

- Relative ED50 [6]: Agonist
- Relative ED50 [4]: Agonist
SMILES: CCCCOCc1cc(Oc2c(I)cc(CC(N)C(=O)O)cc2I)ccc1O (stereo unspecified)

- Relative ED50 [6]: Agonist
- Relative ED50 [4]: Agonist
SMILES: CCC(C)c1cc(Oc2c(I)cc(CC(N)C(=O)O)cc2I)ccc1O (stereo unspecified)

- pKa [3]: 10.3
SMILES: Cc1cc(Oc2c(I)cc(CC(N)C(=O)O)cc2I)ccc1O (stereo unspecified)

- pKa [3]: 9.92
SMILES: NC(Cc1cc(I)c(Oc2ccc(O)c(CO)c2)c(I)c1)C(=O)O (stereo unspecified)

- Relative ED50 [6]: Agonist
- Relative ED50 [4]: Agonist
SMILES: CC(C)Cc1cc(Oc2c(I)cc(CC(N)C(=O)O)cc2I)ccc1O (stereo unspecified)

SMILES: CCC(=O)c1cc(Oc2c(I)cc(CC(N)C(=O)O)cc2I)ccc1O (stereo unspecified)
- Relative ED50 (Rattus norvegicus [8]): Agonist

- pKa [3]: 10.1
SMILES: CC(=O)c1cc(Oc2c(I)cc(CC(N)C(=O)O)cc2I)ccc1O (stereo unspecified)

- Relative ED50 [6]: Agonist
- Relative ED50 [4]: Agonist
SMILES: NC(Cc1cc(I)c(Oc2ccc(O)c(CC3CCCCC3)c2)c(I)c1)C(=O)O (stereo unspecified)

- pKa [3]: 8.51
SMILES: N[C@@H](Cc1cc(I)c(Oc2ccc(O)c(I)c2)c(I)c1)C(=O)O [LIOTHYRONINE]

- pKa [3]: 10.5
SMILES: CC(C)c1cc(Oc2c(I)cc(CC(N)C(=O)O)cc2I)ccc1O (stereo unspecified)

- pKa [3]: 9.85
- Relative ED50 [4]: Agonist
SMILES: COCc1cc(Oc2c(I)cc(CC(N)C(=O)O)cc2I)ccc1O (stereo unspecified)

- Relative ED50 [6]: Agonist
SMILES: CCCCSCc1cc(Oc2c(I)cc(CC(N)C(=O)O)cc2I)ccc1O (stereo unspecified)

- Relative ED50 [6]: Agonist
SMILES: NC(Cc1cc(I)c(Oc2ccc(O)c(C3CCCCC3)c2)c(I)c1)C(=O)O (stereo unspecified)

- pKa [3]: 8.37
SMILES: NC(Cc1cc(I)c(Oc2ccc(O)c(C=O)c2)c(I)c1)C(=O)O (stereo unspecified)
- Relative ED50 (Rattus norvegicus [9]): Agonist

- Relative ED50 [4]: Agonist
SMILES: CCCCc1cc(Oc2c(I)cc(CC(N)C(=O)O)cc2I)ccc1O (stereo unspecified)

- pKa [3]: 9.99
SMILES: N[C@@H](Cc1cc(I)c(Oc2ccc(O)cc2)c(I)c1)C(=O)O

- Relative ED50 [4]: Agonist
SMILES: COCCCCc1cc(Oc2c(I)cc(CC(N)C(=O)O)cc2I)ccc1O (stereo unspecified)

- Relative ED50 [1]: inactive
SMILES: NC(Cc1cc(I)c(Oc2ccc(O)c(C(=O)O)c2)c(I)c1)C(=O)O (stereo unspecified)
- Relative ED50 (Rattus norvegicus [2]): inactive

- Relative ED50 [1]: inactive
SMILES: NCc1cc(Oc2c(I)cc(CC(N)C(=O)O)cc2I)ccc1O (stereo unspecified)
- Relative ED50 (Rattus norvegicus [2]): inactive

- Relative ED50 [1]: inactive
SMILES: NCCc1cc(Oc2c(I)cc(CC(N)C(=O)O)cc2I)ccc1O (stereo unspecified)
